According to ChEMBL document CHEMBL4414574, “Structure-Based Discovery and Development of a Series of Potent and Selective Bromodomain and Extra-Terminal Protein Inhibitors” (J Med Chem, 2019):
The source made the active and inactive calls. No cut-off for these calls is given here.

Key:
[1] = target: T1, Bromodomain-containing protein 4 (Homo sapiens, UniProt O60885); experiment: Displacement of 5-FITC labelled (+)-JQ1 from His6-tagged human BRD4 bromodomain 1 expressed in Escherichia coli BL21(DE3) )-codon plus-RIL cells incubated for 4 hrs in dark condition by fluorescence anisotropy binding assay
[2] = target: T1, Bromodomain-containing protein 4; experiment: Inhibition of BRD4 bromodomain 2 (unknown origin)
CYP2C9 = CYP2C9 (Homo sapiens, UniProt P11712); experiment: Reversible inhibition of CYP2C9 in human liver microsomes at 10 uM using diclofenac as substrate preincubated for 5 mins followed by NADPH generating system addition and measured after 20 mins relative to control; assay type: ADME; conditions: probe diclofenac
How it was run: (§1)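 Human liver microsomes 0.2 mg/mL, 100 mM phosphate pH 7.4, 10 μM test compound, probe cocktail (10 μM midazolam, 100 μM testosterone, 10 μM dextromethorphan, 20 μM diclofenac, 100 μM phenacetin, 100 μM mephenytoin); organic solvent <1%; 5 min preincubation at 37 °C, started with NADPH-generating system, 20 min reaction; metabolite formation expressed relative to PBS control.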

MM1.S = experiment: Antiproliferative activity against human MM1S cells after 72 hrs by CCK8 or SRB assay; assay type: functional, cell-based
How it was run: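 IC50 against MM.1S cell proliferation was taken as the mean of three independent experiments, each run in triplicate, reported with SEM.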

Cytochrome P450 2C19 = Cytochrome P450 2C19 (Homo sapiens, UniProt P33261); experiment: Time-dependent inhibition of CYP2C19 in human liver microsomes at 10 uM using mephenytoin as substrate preincubated up to 30 mins followed by NADPH generating system addition and measured after 10 mins; assay type: ADME
How it was run: (§2)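 Human liver microsomes 0.2 mg/mL, 100 mM phosphate pH 7.4, 10 μM test compound, preincubated 0, 5, 10 and 30 min at 37 °C; then NADPH plus probe cocktail (5 μM midazolam, 50 μM testosterone, 5 μM dextromethorphan, 10 μM diclofenac, 50 μM phenacetin, 50 μM S-(+)-mephenytoin) added; 10 min reaction; kobs in units of 10^-4/min.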

[3] = target: Bromodomain-containing protein 2 (Homo sapiens) (UniProt P25440); experiment: Inhibition of BRD2 bromodomain 1 (unknown origin)
Cytochrome P450 1A2 = target: T2, Cytochrome P450 1A2 (Homo sapiens, UniProt P05177); experiment: Time-dependent inhibition of CYP1A2 in human liver microsomes at 10 uM using phenacetin as substrate preincubated up to 30 mins followed by NADPH generating system addition and measured after 10 mins; assay type: ADME; how it was run: as §2
T2 sequence (P05177 whole entry): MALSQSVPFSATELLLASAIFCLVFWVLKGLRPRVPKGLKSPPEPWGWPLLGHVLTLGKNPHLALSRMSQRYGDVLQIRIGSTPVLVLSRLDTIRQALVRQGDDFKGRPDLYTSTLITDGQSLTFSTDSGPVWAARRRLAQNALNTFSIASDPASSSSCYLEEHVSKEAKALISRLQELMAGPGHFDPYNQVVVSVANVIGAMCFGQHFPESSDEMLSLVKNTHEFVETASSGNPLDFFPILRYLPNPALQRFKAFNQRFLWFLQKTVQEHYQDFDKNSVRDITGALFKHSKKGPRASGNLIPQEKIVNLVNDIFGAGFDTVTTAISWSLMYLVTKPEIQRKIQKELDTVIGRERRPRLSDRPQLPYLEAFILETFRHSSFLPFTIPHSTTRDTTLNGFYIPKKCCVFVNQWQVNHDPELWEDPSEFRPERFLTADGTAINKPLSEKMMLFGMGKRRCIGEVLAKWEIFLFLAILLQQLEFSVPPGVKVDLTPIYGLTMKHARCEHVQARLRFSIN

[4] = target: Histone acetyltransferase p300 (Homo sapiens) (UniProt Q09472); experiment: Inhibition of EP300 (unknown origin) at 1 uM
How it was run: (§3)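 Bromodomain binding panel (32 bromodomains) screened at 1 μM; primary binding read-out reported as percent of control, lower values meaning stronger binding.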

[5] = Metabolic stability in mouse liver microsomes at 1 uM preincubated for 5 mins followed by NADPH addition and measured after 5 to 30 mins by LC/MS/MS analysis; assay type: ADME, Microsome
How it was run: (§4)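 Liver microsomes (0.5 mg/mL) preincubated 5 min at 37 °C with 1 μM compound in 0.1 M phosphate buffer pH 7.4 containing 1 mM EDTA and 5 mM MgCl2; started with 1 mM NADPH; sampled at 0, 5, 10 and 30 min; quenched with cold acetonitrile; parent remaining quantified by LC/MS/MS.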

[6] = Metabolic stability in human liver microsomes at 1 uM preincubated for 5 mins followed by NADPH addition and measured after 5 to 30 mins by LC/MS/MS analysis; assay type: ADME, Microsome; how it was run: as §4
Cytochrome P450 2D6 = Cytochrome P450 2D6 (Homo sapiens, UniProt P10635); experiment: Time-dependent inhibition of CYP2D6 in human liver microsomes at 10 uM using dextromethorphan as substrate preincubated up to 30 mins followed by NADPH generating system addition and measured after 10 mins; assay type: ADME; how it was run: as §2
Cytochrome P450 3A4 = Cytochrome P450 3A4 (Homo sapiens, UniProt P08684); experiment: Time-dependent inhibition of CYP3A4 in human liver microsomes at 10 uM using midazolam or testosterone as substrate preincubated up to 30 mins followed by NADPH generating system addition and measured after 10 mins; assay type: ADME; how it was run: as §2
[7] = target: Bromodomain-containing protein 2 (Homo sapiens) (UniProt P25440); experiment: Inhibition of BRD2 bromodomain 2 (unknown origin); how it was run: as §3
Cytochrome P450 2C9 = Cytochrome P450 2C9 (Homo sapiens, UniProt P11712); experiment: Time-dependent inhibition of CYP2C9 in human liver microsomes at 10 uM using diclofenac as substrate preincubated up to 30 mins followed by NADPH generating system addition and measured after 10 mins; assay type: ADME; how it was run: as §2
[8] = target: T1, Bromodomain-containing protein 4; experiment: Inhibition of BRD4 bromodomain 1 (unknown origin)
How it was run: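 BRD4 BD1 (His6-tagged, E. coli BL21(DE3)-expressed, Ni-NTA purified) at 10 nM with 5 nM FITC-labelled (+)-JQ1 tracer; 50 mM HEPES pH 7.4, 150 mM NaCl, 0.5 mM CHAPS, DMSO 2‰ final; graded inhibitor; 4 h dark equilibration at room temperature; fluorescence anisotropy read (ex 485/em 530 nm). IC50 from two independent experiments in duplicate, mean ± SEM.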

CYP2C19 = CYP2C19 (Homo sapiens, UniProt P33261); experiment: Reversible inhibition of CYP2C19 in human liver microsomes at 10 uM using mephenytoin as substrate preincubated for 5 mins followed by NADPH generating system addition and measured after 20 mins relative to control; assay type: ADME; conditions: probe mephenytoin; how it was run: as §1
[9] = Intrinsic clearance in mouse liver microsomes at 1 uM preincubated for 5 mins followed by NADPH addition and measured after 5 to 30 mins by LC/MS/MS analysis; assay type: ADME, Microsome; conditions: read-out: CLH; how it was run: as §4
[10] = AUC (0 to infinity) in ICR mouse at 10 mg/kg, po administered via gavage measured after 0.25 to 24 hrs by UPLC/MS analysis; assay type: ADME, organism-based; parameters: dose 10 mg/kg, route oral, time infinity; conditions: in vivo
How it was run: (§5)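 Male ICR mice were dosed orally in 1% DMSO/0.5% HPMC vehicle. Plasma (and brain, where stated) concentrations gave Tmax, Cmax, T1/2, AUC0-t and AUC0-inf.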

CYP2D6 = CYP2D6 (Homo sapiens, UniProt P10635); experiment: Reversible inhibition of CYP2D6 in human liver microsomes at 10 uM using dextromethorphan as substrate preincubated for 5 mins followed by NADPH generating system addition and measured after 20 mins relative to control; assay type: ADME; conditions: probe dextromethorphan; how it was run: as §1
[11] = Half life in human liver microsomes at 1 uM preincubated for 5 mins followed by NADPH addition and measured after 5 to 30 mins by LC/MS/MS analysis; assay type: ADME, Microsome
[12] = Cmax in ICR mouse at 10 mg/kg, po administered via gavage measured after 0.25 to 24 hrs by UPLC/MS analysis; assay type: ADME, organism-based; parameters: dose 10 mg/kg, route oral; conditions: in vivo
How it was run: (§6)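 Male ICR mice dosed orally in 1% DMSO/0.5% HPMC vehicle; plasma or brain drug levels used to derive Tmax, Cmax, AUC0-t, AUC0-inf and T1/2.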

[13] = Half life in ICR mouse at 10 mg/kg, po administered via gavage measured after 0.25 to 24 hrs by UPLC/MS analysis; assay type: ADME, organism-based; conditions: in vivo; how it was run: as §6
[14] = Half life in mouse liver microsomes at 1 uM preincubated for 5 mins followed by NADPH addition and measured after 5 to 30 mins by LC/MS/MS analysis; assay type: ADME, Microsome; conditions: mouse liver microsomes
[15] = Tmax in ICR mouse at 10 mg/kg, po administered via gavage measured after 0.25 to 24 hrs by UPLC/MS analysis; assay type: ADME, organism-based; conditions: in vivo
How it was run: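 Male ICR mice dosed orally (3, 10 or 100 mg/kg, per line) in 1% DMSO/0.5% HPMC vehicle; plasma drug levels measured.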

[16] = Intrinsic clearance in human liver microsomes at 1 uM preincubated for 5 mins followed by NADPH addition and measured after 5 to 30 mins by LC/MS/MS analysis; assay type: ADME, Microsome; conditions: read-out: CLH; how it was run: as §4
[17] = AUC (0 to t) in ICR mouse at 10 mg/kg, po administered via gavage measured after 0.25 to 24 hrs by UPLC/MS analysis; assay type: ADME, organism-based; parameters: time 0.25-24 hr, dose 10 mg/kg, route oral; conditions: in vivo; how it was run: as §5
CYP3A4 = CYP3A4 (Homo sapiens, UniProt P08684); experiment: Reversible inhibition of CYP3A4 in human liver microsomes at 10 uM using midazolam or testosterone as substrate preincubated for 5 mins followed by NADPH addition and measured after 20 mins relative to control; assay type: ADME; conditions: probe midazolam or testosterone; how it was run: as §1
CYP1A2 = CYP1A2 (Homo sapiens, UniProt P05177); experiment: Reversible inhibition of CYP1A2 in human liver microsomes at 10 uM using phenacetin as substrate preincubated for 5 mins followed by NADPH generating system addition and measured after 20 mins relative to control; assay type: ADME; conditions: probe phenacetin; how it was run: as §1

Chain of Cytochrome P450 2C9 (P11712 whole entry): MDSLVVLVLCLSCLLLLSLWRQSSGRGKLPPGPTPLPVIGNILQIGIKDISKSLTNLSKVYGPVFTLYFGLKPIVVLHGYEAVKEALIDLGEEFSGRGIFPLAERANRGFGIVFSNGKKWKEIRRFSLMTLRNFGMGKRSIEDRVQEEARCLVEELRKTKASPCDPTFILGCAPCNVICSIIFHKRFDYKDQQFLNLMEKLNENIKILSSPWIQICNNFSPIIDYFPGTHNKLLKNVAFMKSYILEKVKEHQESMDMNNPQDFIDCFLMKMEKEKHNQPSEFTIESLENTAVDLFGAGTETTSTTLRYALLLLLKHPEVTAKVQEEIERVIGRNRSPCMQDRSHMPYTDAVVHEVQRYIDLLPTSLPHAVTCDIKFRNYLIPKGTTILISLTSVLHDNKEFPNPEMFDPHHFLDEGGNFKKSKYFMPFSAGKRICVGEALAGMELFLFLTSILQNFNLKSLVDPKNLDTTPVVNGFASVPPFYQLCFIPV
Chain of CYP2C9 (P11712 whole entry): as above
Chain of Cytochrome P450 2C19 (P33261 whole entry): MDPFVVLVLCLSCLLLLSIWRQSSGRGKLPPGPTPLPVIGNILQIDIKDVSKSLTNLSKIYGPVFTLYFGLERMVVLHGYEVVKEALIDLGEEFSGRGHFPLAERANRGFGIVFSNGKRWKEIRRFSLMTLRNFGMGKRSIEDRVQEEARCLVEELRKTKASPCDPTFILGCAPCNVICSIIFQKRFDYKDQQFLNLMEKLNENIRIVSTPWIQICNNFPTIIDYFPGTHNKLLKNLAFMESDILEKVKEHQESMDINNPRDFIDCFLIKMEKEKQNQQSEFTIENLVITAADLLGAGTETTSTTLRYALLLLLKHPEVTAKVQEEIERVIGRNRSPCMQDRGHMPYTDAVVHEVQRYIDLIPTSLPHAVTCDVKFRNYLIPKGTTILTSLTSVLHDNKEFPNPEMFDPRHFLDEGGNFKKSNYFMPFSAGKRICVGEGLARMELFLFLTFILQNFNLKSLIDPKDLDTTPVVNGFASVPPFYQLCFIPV
Chain of Bromodomain-containing protein 2 (Homo sapiens) (P25440 whole entry, looked up): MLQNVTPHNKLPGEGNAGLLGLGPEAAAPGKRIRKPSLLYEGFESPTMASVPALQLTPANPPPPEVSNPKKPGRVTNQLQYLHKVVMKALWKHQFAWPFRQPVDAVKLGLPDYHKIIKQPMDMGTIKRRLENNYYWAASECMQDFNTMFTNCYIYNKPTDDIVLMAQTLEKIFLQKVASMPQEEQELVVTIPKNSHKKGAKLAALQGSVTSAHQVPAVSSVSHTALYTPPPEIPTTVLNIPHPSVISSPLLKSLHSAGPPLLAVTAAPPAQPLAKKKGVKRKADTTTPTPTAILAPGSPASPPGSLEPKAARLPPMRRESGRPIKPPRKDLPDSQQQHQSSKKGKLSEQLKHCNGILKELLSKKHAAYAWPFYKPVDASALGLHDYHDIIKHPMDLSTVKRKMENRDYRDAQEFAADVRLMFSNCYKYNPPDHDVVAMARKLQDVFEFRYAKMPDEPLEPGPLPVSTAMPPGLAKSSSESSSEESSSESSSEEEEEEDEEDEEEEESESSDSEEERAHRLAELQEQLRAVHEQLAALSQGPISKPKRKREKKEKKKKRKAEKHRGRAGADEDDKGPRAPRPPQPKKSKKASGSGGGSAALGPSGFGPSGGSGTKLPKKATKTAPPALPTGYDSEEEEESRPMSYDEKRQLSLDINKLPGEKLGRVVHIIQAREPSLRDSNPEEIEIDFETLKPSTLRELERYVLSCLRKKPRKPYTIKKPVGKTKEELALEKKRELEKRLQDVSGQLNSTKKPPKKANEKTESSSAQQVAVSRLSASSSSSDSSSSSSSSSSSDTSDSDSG
Chain of Cytochrome P450 3A4 (P08684 whole entry): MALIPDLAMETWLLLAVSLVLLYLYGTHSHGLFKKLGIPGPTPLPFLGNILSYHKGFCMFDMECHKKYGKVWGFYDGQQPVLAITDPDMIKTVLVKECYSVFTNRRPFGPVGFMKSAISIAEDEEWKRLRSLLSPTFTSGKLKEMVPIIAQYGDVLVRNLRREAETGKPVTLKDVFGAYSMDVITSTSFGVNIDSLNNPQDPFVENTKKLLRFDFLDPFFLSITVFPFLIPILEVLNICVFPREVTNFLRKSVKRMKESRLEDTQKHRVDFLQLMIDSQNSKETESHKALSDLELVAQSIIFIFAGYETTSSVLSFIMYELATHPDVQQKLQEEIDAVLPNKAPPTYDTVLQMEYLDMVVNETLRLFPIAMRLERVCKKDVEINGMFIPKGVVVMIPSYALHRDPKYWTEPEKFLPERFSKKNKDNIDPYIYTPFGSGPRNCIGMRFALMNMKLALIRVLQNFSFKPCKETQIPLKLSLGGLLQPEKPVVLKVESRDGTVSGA
Chain of Cytochrome P450 2D6 (P10635 whole entry): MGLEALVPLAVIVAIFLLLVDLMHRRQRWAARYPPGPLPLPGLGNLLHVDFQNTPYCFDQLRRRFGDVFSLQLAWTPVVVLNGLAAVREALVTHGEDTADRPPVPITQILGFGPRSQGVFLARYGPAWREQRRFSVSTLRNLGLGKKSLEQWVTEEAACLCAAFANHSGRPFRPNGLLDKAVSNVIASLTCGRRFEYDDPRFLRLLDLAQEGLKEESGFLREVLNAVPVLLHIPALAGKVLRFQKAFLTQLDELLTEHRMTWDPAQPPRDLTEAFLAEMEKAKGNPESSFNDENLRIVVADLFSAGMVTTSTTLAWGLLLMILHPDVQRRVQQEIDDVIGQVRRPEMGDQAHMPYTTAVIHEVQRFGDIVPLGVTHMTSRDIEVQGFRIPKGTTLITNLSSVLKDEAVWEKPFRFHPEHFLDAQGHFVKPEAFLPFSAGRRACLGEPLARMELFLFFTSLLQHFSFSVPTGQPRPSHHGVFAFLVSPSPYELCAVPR
Chain of CYP2C19 (P33261 whole entry): as the sequence (P33261 whole entry) above
Chain of CYP3A4 (P08684 whole entry): as the sequence (P08684 whole entry) above
Chain of CYP2D6 (P10635 whole entry): as the sequence (P10635 whole entry) above

IC50 [1] [nM] | inhibition [2] | inhibition at 20 min, 10 µM (CYP2C9) [%] | IC50 (MM1.S) [nM] | TDI (Cytochrome P450 2C19) | inhibition activity call (active/inactive) [3] | TDI (Cytochrome P450 1A2) | inhibition [4] | TDI (Cytochrome P450 2D6) | TDI (Cytochrome P450 3A4) | inhibition [7] | TDI (Cytochrome P450 2C9) | inhibition [8] | inhibition at 20 min, 10 µM (CYP2C19) [%] | microsomal CLint at 1 µM [9] [µL/min/mg] | AUC(0-inf) [10] [ng·h/mL] | half-life at 1 µM [11] [min] | Cmax [12] [ng/mL] | half-life [13] [min] | half-life at 1 µM [14] [min] | Structure (SMILES) | further results
5.2 | Active | > 50 | 3.9 | Not Active | Active | Not Active | inactive | Not Active | Not Active | Active | Not Active | Active | – | – | – | – | – | – | – | Cc1ccc(-n2c(C)nnc2-c2ccc3c(c2)N(C2CCCC2)[C@H](C)C(=O)N3C)cc1 | Stability [5]: Stable; Stability [6]: Stable
5.4 | Active | 30 | 26.1 | 141 ×10⁻⁴ /min | Active | 51 ×10⁻⁴ /min | inactive | Not Active | 55 ×10⁻⁴ /min | Active | 74 ×10⁻⁴ /min | Active | 19 | 34 | 58100 | 23 | 42900 | 36 | 41 | Cc1ccc(-n2nc(C(=O)N3CCN(C)CC3)nc2-c2ccc3c(c2)N(C2CCCC2)[C@H](C)C(=O)N3C)cc1 | inhibition at 20 min, 10 µM (CYP2D6): 3%; Tmax [15]: 18 min; microsomal CLint at 1 µM [16]: 61 µL/min/mg; AUC(0-t) [17]: 58100 ng·h/mL; inhibition at 20 min, 10 µM (CYP3A4): 31%
9.4 | – | 6 | 8 | Not Active | – | 41 ×10⁻⁴ /min | – | 14 ×10⁻⁴ /min | 19 ×10⁻⁴ /min | – | 19 ×10⁻⁴ /min | – | 17 | 13 | 2760 | 62 | 1230 | 102 | 107 | Cc1ccc(-n2nc(C(=O)N3CCN(C)CC3)nc2-c2ccc3c(c2)N(C2CC2)C(C)C(=O)N3C)cc1 (stereo not given) | inhibition at 20 min, 10 µM (CYP1A2): 2%; Tmax [15]: 18 min; microsomal CLint at 1 µM [16]: 22 µL/min/mg; AUC(0-t) [17]: 2740 ng·h/mL; inhibition at 20 min, 10 µM (CYP3A4): 12%
